From PubChem
APP 5'UTR act: activates APP 5'UTR luciferase reporter; 190,000 tested, 1% active; activation, % at 2 µM; SH-SY5Y APP 5'UTR luciferase reporter, luminescence; zero percent = DMSO vehicle wells; AID 1276;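 active = activation above a set limit, based on mean plus 3 SD of controls, cut at about 140% in these data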
STAT1 activator: activators of IFN-gamma induced STAT1 signaling; AID 932; NIH 3T3 STAT1-luciferase reporter, luminescence; 100% = IFN-gamma alone, no compound; 200,000 tested, 2.6% active; activation (% of control), % at 5.5 µM;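 active = activation above the screen-wide mean activation plus 3 SD, cut at about 130% in these data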;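 also: raw ratio to IFN-gamma control signal so 100% means no change and 0% no light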
STAT3 inh: reduces IL-6 driven STAT3 reporter signal; inhibition, % at 5.5 µM; 190,000 tested, 0.89% active; AID 862; U3A cells, IL-6 STAT3-luciferase reporter, luminescence; host cell line lacks STAT1;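 active = inhibition above the mean inhibition across all screened compounds plus 3 SD, cut at about 44% in these data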;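 also: 0% = DMSO only wells and 100% = 100 µM nifuroxazide control wells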
STAT1 blocker: reduces IFN-gamma driven STAT1 reporter signal; NIH 3T3 STAT1-luciferase reporter, luminescence; inhibition, % at 5.5 µM; 200,000 tested, 0.35% active; AID 920;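 active = inhibition above a set limit, the mean inhibition across all tested compounds plus 3 SD, cut at about 34% in these data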;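 also: 0% = IFN-gamma with DMSO and 100% = IFN-gamma with 300 µM nifuroxazide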
STAT3 act: activators of IL-6 induced STAT3 signaling; U3A cells, IL-6 STAT3-luciferase reporter, luminescence; 100% = signal with IL-6 EC80 alone; activation (% of control), % at 5.6 µM; 190,000 tested, 0.91% active; AID 871;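 active = activation above the screen-wide mean of compound activation plus 3 SD, cut at about 130% in these data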;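 also: 0% = background luminescence of wells with medium and substrate only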
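Material: human STAT1-deficient U3A cells with stable STAT3-luciferase reporter / Probe or stimulus: IL-6 stimulus at 33 ng/mL final / Schedule: 1 h compound pre-exposure, 6 h IL-6 stimulation, 37 °C / Technique: luminescence / Read-out basis: percent of IL-6-only median luminescence / Control set: IL-6-only high control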
NF-kB expr up: compounds increasing NF-kB expression in human neuronal cells. NF-kB reporter expression; active compounds read high. fold change at 12.5 µM. 190,000 tested, 1.6% active. AID 1239; in the data active = fold change above about 3.3
Numbers without * were called inactive; / = no result shown. In the library only some 4.9% were active in any assay of this set; here they are far more common.

SMILES	APP 5'UTR act	STAT1 activator	STAT3 inh	STAT1 blocker	STAT3 act	NF-kB expr up
COc1cc(OC)cc(C(=O)N[C@H](C(=O)Nc2ccc3c(c2)OCO3)C(C)C)c1	1.6	98.7	-5.8	0.9	106.7	1.09
Cc1ccsc1C(=O)OCc1csc(-c2ccccc2)n1	195.3*	99.4	2.9	0.6	100.8	9.41*
COC(=O)C1C(=O)C2=C(CC1C)Nc1ccccc1NC2c1cccs1 (stereo not drawn)	-9.3	95.8	-6.4	4.4	106.6	1.15
CCOC(=O)c1sc2ccccc2c1OC(=O)c1ccc(C)cc1	4.4	103.4	-10.0	-3.7	103.9	0.62
COCCSc1nnc(NC(=O)c2ccc(OC)c([N+](=O)[O-])c2)s1	-10.2	104.8	4.8	-5.8	97.9	1.07
Cc1cc(/C=C(/C#N)C(=O)Nc2ccccc2)c(C)n1-c1cccnc1	97.5	149.7*	-2.8	-55.2	111.3	2.01
COc1ccc(C(=O)/C=C(\C)Nc2ccc3c(c2)OCO3)cc1	46.4	111.2	6.6	-12.5	104.1	2.66
Cc1ccc(C(=O)Cn2ncsc2=N)cc1	17.1	130.4*	-6.9	-33.3	110.3	2.18
O=c1cc(-c2ccccc2Cl)oc2ccc([N+](=O)[O-])c(O)c12	-5.7	92.9	-7.1	7.8	103.6	1.55
O=C(CC1Nc2ccccc2NC1=O)NCCc1ccccc1 (stereo not drawn)	-0.2	108.6	2.5	-9.4	101.5	1.06
COc1ccc(/C=C/C(=O)NCC(=O)N2CCC(N(C)CCN3CCOCC3)CC2)cc1OC	22.6	106.6	24.5	-8.0	87.2	0.94
Cc1ccc(Nc2cc(C)nc(N3CCOCC3)n2)cc1	5.8	115.2	-34.1	-16.6	133.8*	1.4
Cn1c(=O)c2c(nc(CN3CCN(CCO)CC3)n2Cc2cccc3ccccc23)n(C)c1=O	-8.7	105.3	7.7	-5.8	96.6	4.28*
Cc1cc(NC(=O)CSc2nnc(N)s2)c([N+](=O)[O-])cc1C	8.5	96.6	3.0	3.5	101.6	1.2
O=C(NC(=S)Nc1ccc2c(c1)OCCO2)c1cccc2ccccc12	12.2	106.4	-6.0	-7.1	108.6	1.56
Cn1nccc1C(=O)N1CCc2c([nH]c3ccccc23)C1c1ccc(F)cc1 (stereo not drawn)	0.9	99.5	-8.2	-1.3	109.0	0.86
O=C(/C=C/c1ccccc1O)c1ccc(Cl)cc1	25.0	93.0	-34.5	6.0	135.2*	1.91
Cc1nn(-c2ccccc2)c(N)c1C(O)(C(F)(F)F)C(F)(F)F	-2.9	93.0	5.6	7.8	97.1	0.93
O=S1(=O)C[C@H]2NC(=S)N(c3ccccc3)[C@H]2C1	5.4	94.3	3.4	6.3	96.5	1.12
O=C(Nc1ccc(Cl)c(Cl)c1)N1CC=CCC1	56.5	127.1	9.4	-31.5	95.7	3.47*
FC(F)(F)c1cnc(Sc2ncn[nH]2)c(Cl)c1	2.2	105.9	1.3	-7.9	104.8	1.13
Cc1ccc(OCc2csc(N)n2)cc1	48.7	130.6*	16.2	-35.8	92.7	2.2
Cc1ccc(-n2ncc3c(NCc4ccccn4)ncnc32)c(C)c1	12.3	100.1	29.9	-0.1	82.2	1.23
COc1ccc2oc(=Nc3cc(F)ccc3F)c(C(N)=O)cc2c1	-12.6	130.6*	25.7	-35.0	80.0	1.11
Cc1ccc(-c2nnc(CSc3nc4cc5c(cc4cc3C)OCO5)o2)cc1	14.8	102.1	2.3	-2.3	101.2	4.03*
SMILES	APP 5'UTR act	STAT1 activator	STAT3 inh	STAT1 blocker	STAT3 act	NF-kB expr up
CCOc1ccc(C(=O)Nc2ccc(NC(=O)c3ccco3)c(Cl)c2)cc1Cl	-22.8	94.2	24.1	4.8	80.0	1.38
Cn1c(NC(=S)Nc2ccccc2)nc2ccccc21	160.3*	141.5*	21.2	-47.3	82.5	1.12
Brc1ccc(-c2csc(N3CCc4ccccc4C3)n2)cc1	3.6	101.0	-4.0	-1.1	108.0	1.08
N#Cc1ccc(Cl)cc1NC(=O)COC(=O)c1ccc(S(=O)(=O)N2CCCC2)cc1	6.9	89.9	-43.1	11.0	133.8*	1.21
O=C1CCCC(=O)C1CS(=O)(=O)c1ccccc1	7.0	108.0	8.9	-8.7	94.5	0.91
NC(=O)c1cc(Cc2ccccc2)sc1NC(=O)c1ccco1	84.4	142.3*	-21.2	-43.4	121.4	3.37*
CC(c1ccccc1)N(NC(=O)C(O)(c1ccccc1)c1ccccc1)C(=O)c1ccccc1 (stereo not drawn)	-6.9	97.9	-3.7	4.5	100.9	1.03
Cc1ccc(-c2cc(C(=O)NCC3CCCO3)no2)cc1 (stereo not drawn)	111.6	113.8	17.1	-15.1	89.3	3.25
COc1ccc(-c2nnc(SCC(=O)Nc3ccccc3OC)o2)cc1	116.7	100.8	-11.6	-0.9	113.2	4.13*
Clc1ccc(Br)cc1-c1nc(-c2ccncc2)no1	4.5	137.0*	-7.6	-40.3	109.7	1.23
C(=C\c1nnc(-c2cccs2)o1)/c1ccccc1	116.6	143.2*	12.6	-48.4	93.7	4.97*
Cc1csc(=NC(=O)c2ccccc2)n1C	101.6	126.9	13.6	-29.1	91.6	3.63*
COc1ccc(-c2cc(COc3ccccc3)on2)cc1	24.6	140.1*	9.6	-46.0	100.8	2.21
O=C(Nc1ccccc1)c1cccc(S(=O)(=O)Oc2ccc([N+](=O)[O-])cc2)c1	3.5	93.6	-0.8	7.2	101.0	0.94
COCCOC(=O)/C=C1/NC(=O)CS1	-12.6	101.1	4.9	-1.2	99.1	1.14
COc1ccc(Cn2c(=S)[nH]c3ccsc3c2=O)cc1	-10.1	98.8	10.1	1.4	90.0	1.04
O=C1/C(=C\c2ccc3ccccc3c2)CCCc2ccccc21	41.4	121.1	6.1	-22.8	94.4	4.83*
CCOc1ccc(NC(=O)c2cccnc2Cl)c([N+](=O)[O-])c1	-3.0	113.1	5.5	-14.9	95.6	1.09
Cc1c(-c2ccccn2)c(=O)[nH]n1-c1ccc(F)cc1	124.8	104.9	25.8	-5.1	84.2	3.81*
CC(=O)Nc1ccccc1C(=O)C(=O)Nc1ccc(C(=O)NCC2CCCO2)cc1 (stereo not drawn)	11.0	102.1	10.3	-3.8	93.2	1.2
COc1ccc(-c2nc(C3CCCCC3)no2)cc1OC	70.6	133.8*	2.0	-37.2	102.6	1.98
COc1ccc(-c2nsc3c(N4CCCCC4C)ncnc23)cc1 (stereo not drawn)	-34.2	24.4	98.7*	80.6*	15.9	0.19
Nc1cc(Cl)nc(N/N=C/c2c(O)ccc3ccccc23)n1	18.5	96.1	-1.1	4.3	101.7	4.41*
CCOC(=O)/C(C#N)=C/c1cc(C)n(-c2ccc(C)cc2)c1C	32.6	148.4*	-23.7	-52.8	120.1	1.31
COCCn1c(C)cc(C(=O)CSc2nc3ccccc3s2)c1C	203.5*	118.2	39.0	-16.6	67.4	0.68
CCOC(=O)c1cc(-c2ccccc2)sc1NC(=O)C(C)C	23.5	97.0	9.5	3.3	94.2	0.82
Fc1cccc(Cl)c1/C=N/n1c(-c2cccnc2)n[nH]c1=S	5.0	85.9	5.1	14.1	98.7	1.05
COc1cc(NC(=O)c2cccs2)c(C(=O)OCC(=O)c2cc(C)n(-c3ccccc3)c2C)cc1OC	-21.5	68.5	69.7*	35.7*	41.9	0.45
CCOc1cc(NC(=S)NCC2CCCO2)c(OCC)cc1NC(=O)c1cccc(F)c1 (stereo not drawn)	33.8	101.5	-13.8	-1.9	114.8	0.89
C=CC[n+]1ccc(/C=C2\C=Cc3cc(C)ccc3N2CC)c2ccccc21	-27.3	65.4	86.3*	36.0*	26.3	0.86
